Calls of active or inactive are those of the source. The rule behind the calls is not given here.
Legend:
[1] = target: Protein kinase C alpha type (Homo sapiens) (UniProt P17252); assay: Inhibition of PRKCA relative to control; settings: concentration not given here
[2] = target: Interleukin-1 receptor-associated kinase 4 (Homo sapiens) (UniProt Q9NWZ3); assay: Inhibition of IRAK4 relative to control; settings: concentration not given here
[3] = target: Tyrosine-protein kinase Tec (Homo sapiens) (UniProt P42680); assay: Inhibition of TEC relative to control; settings: concentration not given here
[4] = target: T1, Receptor tyrosine-protein kinase erbB-4 (Homo sapiens, UniProt Q15303); assay: Inhibition of ERBB4 relative to control
T1 sequence (Q15303 whole entry): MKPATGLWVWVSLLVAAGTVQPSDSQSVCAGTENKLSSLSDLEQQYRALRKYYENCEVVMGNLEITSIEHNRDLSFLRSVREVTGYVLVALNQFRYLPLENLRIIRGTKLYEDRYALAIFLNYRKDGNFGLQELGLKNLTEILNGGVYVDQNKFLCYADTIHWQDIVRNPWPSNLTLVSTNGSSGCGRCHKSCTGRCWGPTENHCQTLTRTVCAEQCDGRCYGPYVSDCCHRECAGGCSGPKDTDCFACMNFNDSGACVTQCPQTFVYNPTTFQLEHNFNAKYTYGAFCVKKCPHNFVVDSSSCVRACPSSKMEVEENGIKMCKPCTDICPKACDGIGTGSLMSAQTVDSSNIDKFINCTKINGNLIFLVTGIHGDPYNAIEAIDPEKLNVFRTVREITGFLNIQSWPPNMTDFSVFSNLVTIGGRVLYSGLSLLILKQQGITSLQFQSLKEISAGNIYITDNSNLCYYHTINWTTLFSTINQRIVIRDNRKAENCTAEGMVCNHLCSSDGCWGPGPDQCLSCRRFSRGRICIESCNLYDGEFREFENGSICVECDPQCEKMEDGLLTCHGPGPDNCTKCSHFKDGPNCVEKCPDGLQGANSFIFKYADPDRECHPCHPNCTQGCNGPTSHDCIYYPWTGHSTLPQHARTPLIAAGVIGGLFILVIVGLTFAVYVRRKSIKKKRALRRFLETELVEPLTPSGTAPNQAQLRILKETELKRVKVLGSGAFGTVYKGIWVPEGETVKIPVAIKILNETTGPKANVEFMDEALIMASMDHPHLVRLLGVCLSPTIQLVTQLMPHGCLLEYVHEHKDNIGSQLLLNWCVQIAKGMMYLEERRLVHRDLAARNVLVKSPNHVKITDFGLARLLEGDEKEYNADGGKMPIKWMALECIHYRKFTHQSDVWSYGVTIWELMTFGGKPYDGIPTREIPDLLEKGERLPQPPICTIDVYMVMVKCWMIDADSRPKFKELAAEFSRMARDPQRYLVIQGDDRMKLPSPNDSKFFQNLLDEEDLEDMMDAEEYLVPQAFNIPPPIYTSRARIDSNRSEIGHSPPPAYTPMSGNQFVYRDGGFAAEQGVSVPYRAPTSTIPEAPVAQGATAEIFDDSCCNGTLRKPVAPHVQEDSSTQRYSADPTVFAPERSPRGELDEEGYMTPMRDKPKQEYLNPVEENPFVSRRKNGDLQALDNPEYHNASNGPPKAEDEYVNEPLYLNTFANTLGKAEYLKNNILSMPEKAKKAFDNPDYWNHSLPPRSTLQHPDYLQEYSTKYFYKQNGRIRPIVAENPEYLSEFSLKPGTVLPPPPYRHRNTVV

[5] = target: Serine/threonine-protein kinase MARK1 (Homo sapiens) (UniProt Q9P0L2); assay: Inhibition of MARK1 relative to control; settings: concentration not given here
Serine/threonine-protein kinase MARK1 (Homo sapiens), sequence (Q9P0L2 whole entry, looked up): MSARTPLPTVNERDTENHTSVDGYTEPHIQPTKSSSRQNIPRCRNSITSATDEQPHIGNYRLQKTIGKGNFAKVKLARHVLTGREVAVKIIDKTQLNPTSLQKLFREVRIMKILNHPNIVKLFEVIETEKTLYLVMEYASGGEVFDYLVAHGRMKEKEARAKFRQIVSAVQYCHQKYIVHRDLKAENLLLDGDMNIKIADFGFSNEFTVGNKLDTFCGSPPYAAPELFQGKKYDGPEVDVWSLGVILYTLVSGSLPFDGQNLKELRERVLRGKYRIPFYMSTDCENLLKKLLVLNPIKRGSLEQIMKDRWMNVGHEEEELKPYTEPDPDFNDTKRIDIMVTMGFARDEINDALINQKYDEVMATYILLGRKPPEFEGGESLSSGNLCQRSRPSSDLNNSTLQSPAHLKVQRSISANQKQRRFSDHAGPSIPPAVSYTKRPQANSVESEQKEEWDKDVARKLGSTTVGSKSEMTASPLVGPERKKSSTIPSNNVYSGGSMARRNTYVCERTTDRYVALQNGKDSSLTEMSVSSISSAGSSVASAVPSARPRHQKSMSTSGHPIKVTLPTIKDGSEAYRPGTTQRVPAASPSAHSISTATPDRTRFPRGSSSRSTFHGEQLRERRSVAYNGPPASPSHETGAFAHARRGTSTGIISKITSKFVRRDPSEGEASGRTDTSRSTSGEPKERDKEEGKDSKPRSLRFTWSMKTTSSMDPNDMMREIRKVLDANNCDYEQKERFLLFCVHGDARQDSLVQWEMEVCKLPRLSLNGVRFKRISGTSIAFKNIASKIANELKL

[6] = test system: Mus musculus; assay: Antiarthritic activity in C57BL/6 mouse assessed as inhibition of T-independent type 2 antigen-induced IgG3 antibody titer production administered qd for 7 days by ELISA; assay type: functional, organism-based; settings: C57BL6
Procedure, shortened: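 Female C57BL/6 mice, 8–10 weeks old, immunized ip with NP(109)-Ficoll (TI-2 antigen). Compound or vehicle given po daily for 7 days, starting 1 day before immunization. Serum was collected 6 days after immunization, and NP-specific IgM and IgG3 titers were measured by ELISA.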

[7] = target: 3-phosphoinositide-dependent protein kinase 1 (Homo sapiens) (UniProt O15530); assay: Inhibition of PDK1 relative to control; settings: concentration not given here
[8] = AUC (0 to infinity) in mouse at 2 mg/kg, iv; assay type: ADME, organism-based; parameters: time infinity, dose 2 mg/kg, route intravenous; settings: plasma
[9] = target: T2, Tyrosine-protein kinase BTK (Homo sapiens, UniProt Q06187); assay: Inhibition of BTK autophosphorylation at PY223 in human Ramos B cells after 20 mins by Western blot analysis; assay type: cell-based
T2 sequence (Q06187 whole entry): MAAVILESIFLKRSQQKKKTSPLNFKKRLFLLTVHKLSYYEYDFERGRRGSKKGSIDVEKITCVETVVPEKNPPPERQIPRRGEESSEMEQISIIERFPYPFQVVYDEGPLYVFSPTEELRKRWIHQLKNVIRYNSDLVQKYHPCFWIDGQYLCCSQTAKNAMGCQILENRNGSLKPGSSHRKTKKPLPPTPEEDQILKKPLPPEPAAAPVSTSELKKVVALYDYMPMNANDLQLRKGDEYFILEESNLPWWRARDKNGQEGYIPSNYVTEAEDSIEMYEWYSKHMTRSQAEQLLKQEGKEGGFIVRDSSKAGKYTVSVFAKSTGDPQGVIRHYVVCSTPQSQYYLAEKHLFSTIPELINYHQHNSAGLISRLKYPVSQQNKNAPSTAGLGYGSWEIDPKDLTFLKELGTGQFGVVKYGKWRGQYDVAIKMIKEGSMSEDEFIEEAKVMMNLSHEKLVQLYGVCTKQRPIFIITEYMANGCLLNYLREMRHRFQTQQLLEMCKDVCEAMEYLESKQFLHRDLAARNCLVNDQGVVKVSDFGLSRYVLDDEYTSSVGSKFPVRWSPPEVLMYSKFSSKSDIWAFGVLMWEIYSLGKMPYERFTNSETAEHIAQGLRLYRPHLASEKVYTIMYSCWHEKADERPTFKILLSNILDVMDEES

[10] = target: Serine/threonine-protein kinase Chk2 (Homo sapiens) (UniProt O96017); assay: Inhibition of CHEK2 relative to control; settings: concentration not given here
Serine/threonine-protein kinase Chk2 (Homo sapiens), sequence (O96017 whole entry): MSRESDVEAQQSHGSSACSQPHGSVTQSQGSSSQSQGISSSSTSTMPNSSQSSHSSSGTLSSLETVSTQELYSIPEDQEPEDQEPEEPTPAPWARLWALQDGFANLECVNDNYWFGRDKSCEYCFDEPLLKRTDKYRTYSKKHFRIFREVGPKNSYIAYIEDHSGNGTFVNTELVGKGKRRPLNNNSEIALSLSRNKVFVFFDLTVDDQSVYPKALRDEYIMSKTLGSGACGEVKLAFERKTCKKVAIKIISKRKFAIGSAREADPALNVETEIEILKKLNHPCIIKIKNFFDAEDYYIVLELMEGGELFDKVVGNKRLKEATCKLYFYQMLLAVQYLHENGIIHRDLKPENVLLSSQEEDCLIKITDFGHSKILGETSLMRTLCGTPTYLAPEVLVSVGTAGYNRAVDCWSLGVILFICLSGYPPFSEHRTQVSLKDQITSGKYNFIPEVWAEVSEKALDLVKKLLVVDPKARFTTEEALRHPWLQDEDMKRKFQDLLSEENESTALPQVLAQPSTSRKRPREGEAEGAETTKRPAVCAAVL

[11] = target: Tyrosine-protein kinase FRK (Homo sapiens, UniProt P42685); assay: Inhibition of FRK relative to control
Tyrosine-protein kinase FRK, sequence (P42685 whole entry): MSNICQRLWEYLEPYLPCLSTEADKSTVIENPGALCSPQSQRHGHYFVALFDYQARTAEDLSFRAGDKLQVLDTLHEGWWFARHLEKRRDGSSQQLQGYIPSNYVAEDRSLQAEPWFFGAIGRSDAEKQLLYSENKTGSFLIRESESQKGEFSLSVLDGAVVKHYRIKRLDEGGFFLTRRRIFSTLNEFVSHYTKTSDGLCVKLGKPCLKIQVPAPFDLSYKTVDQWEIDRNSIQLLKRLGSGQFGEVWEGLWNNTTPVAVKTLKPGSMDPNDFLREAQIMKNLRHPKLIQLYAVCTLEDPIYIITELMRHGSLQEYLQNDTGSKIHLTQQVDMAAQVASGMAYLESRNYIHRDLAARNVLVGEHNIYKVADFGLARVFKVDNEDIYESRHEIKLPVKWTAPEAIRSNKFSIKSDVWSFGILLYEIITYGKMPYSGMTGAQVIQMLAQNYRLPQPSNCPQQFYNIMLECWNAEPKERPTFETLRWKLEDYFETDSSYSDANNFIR

[12] = target: T3, Tyrosine-protein kinase Lck (Homo sapiens, UniProt P06239); assay: Inhibition of LCK relative to control; settings: concentration not given here
[13] = Clearance in mouse at 2 mg/kg, iv; assay type: ADME, organism-based; parameters: dose 2 mg/kg, route intravenous; settings: in vivo
[14] = target: Phosphatidylinositol 4-phosphate 3-kinase C2 domain-containing subunit alpha (Homo sapiens) (UniProt O00443); assay: Inhibition of PI3K-C2 alpha relative to control; settings: concentration not given here
[15] = target: T2, Tyrosine-protein kinase BTK; assay: Inhibition of human full-length BTK expressed in Sf9 cells using FAM-Srctide peptide as substrate preincubated for 60 mins measured after 60 mins by TR-FRET Assay
Procedure, shortened: (§1)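 The compound was pre-incubated with the kinase before the enzymatic reaction was started. IC50 values are averages of two or more determinations.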

[16] = target: Ephrin type-B receptor 3 (Homo sapiens, UniProt P54753); assay: (§2) Inhibition of EPHB3 relative to control
[17] = target: Ephrin type-B receptor 3 (Homo sapiens) (UniProt P54753); assay: as §2; settings: concentration not given here
[18] = target: Tyrosine-protein kinase Fer (Homo sapiens) (UniProt P16591); assay: Inhibition of FER relative to control; settings: concentration not given here
[19] = Half life in mouse at 2 mg/kg, iv; assay type: ADME, organism-based; parameters: dose 2 mg/kg, route intravenous; settings: in vivo
[20] = target: Tyrosine-protein kinase JAK3 (Homo sapiens) (UniProt P52333); assay: Inhibition of JAK3 relative to control; settings: concentration not given here
[21] = target: Ribosomal protein S6 kinase alpha-1 (Homo sapiens) (UniProt Q15418); assay: Inhibition of RSK1 relative to control; settings: concentration not given here
[22] = target: RAF proto-oncogene serine/threonine-protein kinase (Homo sapiens) (UniProt P04049); assay: Inhibition of RAF1 relative to control; settings: concentration not given here
[23] = target: Glycogen synthase kinase-3 alpha (Homo sapiens) (UniProt P49840); assay: Inhibition of GSK3A relative to control; settings: concentration not given here
[24] = target: Tyrosine-protein kinase Lyn (Homo sapiens, UniProt P07948); assay: Inhibition of LYN-A expressed in Sf9 cells preincubated for 60 mins measured after 60 mins by TR-FRET Assay; procedure, shortened: as §1
Tyrosine-protein kinase Lyn, sequence (P07948 whole entry): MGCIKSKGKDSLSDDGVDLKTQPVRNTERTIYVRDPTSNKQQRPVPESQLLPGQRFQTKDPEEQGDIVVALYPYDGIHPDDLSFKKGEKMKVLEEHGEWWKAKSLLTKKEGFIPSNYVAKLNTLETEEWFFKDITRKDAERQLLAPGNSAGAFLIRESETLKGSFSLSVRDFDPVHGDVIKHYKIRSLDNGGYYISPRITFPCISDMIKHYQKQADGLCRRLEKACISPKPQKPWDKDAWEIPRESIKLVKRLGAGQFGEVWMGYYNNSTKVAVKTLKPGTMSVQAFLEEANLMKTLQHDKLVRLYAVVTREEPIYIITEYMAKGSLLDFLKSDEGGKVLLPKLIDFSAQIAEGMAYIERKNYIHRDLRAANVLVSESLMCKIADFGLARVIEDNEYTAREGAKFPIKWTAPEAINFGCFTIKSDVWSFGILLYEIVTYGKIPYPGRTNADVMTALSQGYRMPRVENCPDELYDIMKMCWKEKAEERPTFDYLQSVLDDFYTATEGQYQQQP

[25] = target: T1, Receptor tyrosine-protein kinase erbB-4; assay: Inhibition of HER4 relative to control; settings: concentration not given here
[26] = test system: Mus musculus; assay: Antiarthritic activity in DBA/1 JBomTac mouse collagen-induced arthritis model assessed as inhibition of disease progression at 3 mg/kg, po qd measured on day 5 to 22; assay type: functional, organism-based; parameters: dose 3 mg/kg
Procedure, shortened: (§3)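 Semi-therapeutic collagen-induced arthritis model. Blinded paw scoring used a 0–4 scale, reported as mean and SEM. Comparison to vehicle used Student's t-test, P <0.05.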

[27] = target: Proto-oncogene tyrosine-protein kinase receptor Ret (Homo sapiens) (UniProt P07949); assay: Inhibition of RET relative to control; settings: concentration not given here
[28] = target: Serine/threonine-protein kinase mTOR (Homo sapiens) (UniProt P42345); assay: Inhibition of FRAP1 relative to control; settings: concentration not given here
[29] = target: cAMP-dependent protein kinase catalytic subunit alpha (Homo sapiens) (UniProt P17612); assay: Inhibition of PRKACA relative to control; settings: concentration not given here
[30] = target: Tyrosine-protein kinase Fyn (Homo sapiens, UniProt P06241); assay: Inhibition of FYN relative to control
[31] = target: T3, Tyrosine-protein kinase Lck; assay: Inhibition of C-terminal His6-tagged human full-length LCK expressed in Sf9 cells after 60 mins by TR-FRET Assay
Target sequence in this assay (P06239 whole entry): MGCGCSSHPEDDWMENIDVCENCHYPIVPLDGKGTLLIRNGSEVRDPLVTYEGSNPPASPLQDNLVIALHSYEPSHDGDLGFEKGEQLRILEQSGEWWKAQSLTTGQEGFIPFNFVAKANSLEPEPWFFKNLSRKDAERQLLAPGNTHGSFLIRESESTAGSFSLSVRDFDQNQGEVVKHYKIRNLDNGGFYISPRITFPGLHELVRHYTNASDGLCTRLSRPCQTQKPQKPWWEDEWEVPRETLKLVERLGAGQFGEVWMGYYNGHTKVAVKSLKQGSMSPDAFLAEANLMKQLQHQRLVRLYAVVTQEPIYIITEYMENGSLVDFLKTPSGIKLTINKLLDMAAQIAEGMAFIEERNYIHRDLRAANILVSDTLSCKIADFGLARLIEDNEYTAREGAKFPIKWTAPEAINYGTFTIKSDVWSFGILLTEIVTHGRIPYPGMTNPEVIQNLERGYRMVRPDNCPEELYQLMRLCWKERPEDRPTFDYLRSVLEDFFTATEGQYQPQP

[32] = target: Insulin receptor (Homo sapiens) (UniProt P06213); assay: Inhibition of INSR relative to control; settings: concentration not given here
[33] = Cmax in mouse at 10 mg/kg, po; assay type: ADME, organism-based; parameters: dose 10 mg/kg, route oral; settings: in vivo
[34] = test system: Mus musculus; assay: Antiarthritic activity in DBA/1 JBomTac mouse collagen-induced arthritis model assessed as inhibition of disease progression at 1 mg/kg, po qd measured on day 19 to 22; assay type: functional, organism-based; parameters: dose 1 mg/kg; procedure, shortened: as §3
[35] = target: Mitogen-activated protein kinase 9 (Homo sapiens) (UniProt P45984); assay: Inhibition of JNK2 relative to control; settings: concentration not given here
[36] = test system: Hepatocyte growth factor receptor (Homo sapiens), P08581 [M1250T]; assay: Inhibition of MET M1250T mutant relative to control; settings: concentration not given here
[37] = target: Tyrosine-protein kinase CSK (Homo sapiens) (UniProt P41240); assay: Inhibition of CSK relative to control; settings: concentration not given here
[38] = target: Tyrosine-protein kinase ABL1 (Homo sapiens, UniProt P00519); assay: Inhibition of Abl1 relative to control
[39] = Volume of distribution at steady state in mouse at 2 mg/kg, iv; assay type: ADME, organism-based; parameters: dose 2 mg/kg, route intravenous; settings: in vivo, read-out: Vdss
Procedure, shortened: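 Mouse pharmacokinetics from single dosing at 2 mg/kg iv and 10 mg/kg po. The study derived AUC, T1/2, clearance, Vss, Tmax, Cmax and oral bioavailability (%F) from the paired iv and po arms.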

[40] = target: Receptor-interacting serine/threonine-protein kinase 2 (Homo sapiens) (UniProt O43353); assay: Inhibition of RIPK2 relative to control; settings: concentration not given here
[41] = target: Mitogen-activated protein kinase 1 (Homo sapiens) (UniProt P28482); assay: Inhibition of MAPK1 relative to control; settings: concentration not given here
[42] = target: Proto-oncogene tyrosine-protein kinase Src (Homo sapiens, UniProt P12931); assay: Inhibition of SRC relative to control; settings: concentration not given here
[43] = target: T3, Tyrosine-protein kinase Lck; assay: Inhibition of C-terminal His6-tagged human full-length LCK expressed in Sf9 cells preincubated for 60 mins measured after 60 mins by TR-FRET Assay
Target sequence in this assay (P06239 whole entry): as above

Cc1ccccc1Nc1nc2cc(F)c(N(C)C(=O)/C=C/CN(C)C)cc2n2cncc12
inhibition [1]: -6%
inhibition [2]: 10%
inhibition [3]: 42%
IC50 [4]: 0.0437 µM
inhibition [5]: 8%
inhibition [6]: Dose-dependent effect
inhibition [7]: 7%
AUC(0-inf) [8]: 0.51 µg·h/mL
IC50 [9]: 0.048 µM
inhibition [10]: 19%
IC50 [11]: 0.611 µM
inhibition ([11]; concentration not given here): 60%
inhibition [12]: 25%
clearance [13]: 3.78 L/h/kg
inhibition [14]: 0%
IC50 [15]: 0.0007 µM
IC50 [16]: 0.35 µM
inhibition [17]: 50%
inhibition [18]: 7%
half-life [19]: 1.5 h
inhibition [20]: -4%
inhibition [21]: 0%
inhibition [22]: 9%
inhibition [23]: 8%
IC50 [24]: 0.353 µM
inhibition [25]: 101%
Activity [26]: Active
inhibition [27]: 6%
inhibition [28]: 0%
inhibition [29]: 11%
IC50 [30]: 0.892 µM
inhibition ([30]; concentration not given here): 40%
IC50 [31]: 0.772 µM
inhibition [32]: -5%
Cmax [33]: 0.22 µg/mL
Activity [34]: Active
inhibition [35]: 18%
inhibition [36]: 5%
inhibition [37]: 15%
IC50 [38]: 0.109 µM
Vd [39]: 6.2 L/kg
inhibition [40]: 8%
inhibition [41]: -4%
inhibition [42]: 43%
IC50 [43]: 0.755 µM
